Assay results reported in ChEMBL document CHEMBL4130629 (J Med Chem, 2018).
In brackets after ≈: the same amount, converted by molar mass.

Columns and labels:
[1] = test system: Human immunodeficiency virus 1; assay: Antiviral activity against HIV1 infected in patients assessed as reduction in maxmum viral RNA by measuring log10 viral copies at 1800 mg, bid measured at day 8; format: functional
[2] = AUC in beagle dog at 5 mg/kg, po; format: ADME, organism-based, Canis lupus familiaris; details: in vivo
Method in brief: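 Crossover study in three male beagle dogs (12 ± 0.4 kg) with a one-week washout between routes; dosed in PEG-400/ethanol (90/10) with pH adjusted by 0.1 N NaOH. After an overnight fast, 5 mg/kg was given by oral gavage. Serial blood was drawn before dosing and at 15–1440 min.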

[3] = test system: Human immunodeficiency virus 1; assay: Selectivity ratio of EC50 for ENV pseudotyped CCR5-tropic HIV1 […] in presence of 40%human serum to EC50 for ENV pseudotyped CCR5-tropic HIV1 […] in absence of 40%human serum; format: functional
Method in brief: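 Single-cycle assay: env-deleted HIV-1 firefly-luciferase reporter virus pseudotyped by transfection with the JRFL (CCR5-tropic) envelope; HeLa 67 cells infected with compound (DMSO stocks, 3-fold serial dilutions). Luciferase read 3 days post-infection.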

[4] = test system: Human immunodeficiency virus 1; assay: Antiviral activity against ENV pseudotyped CCR5-tropic HIV1 […] infected in human HeLa67 cells after 3 days by luciferase reporter gene assay; format: functional, organism-based; details: Human immunodeficiency virus 1, HeLa67, 72 h
Method in brief: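 Single-cycle infection with env-deleted, luciferase-reporter HIV-1 pseudotyped with the JRFL (CCR5) envelope, supplied by transfection; viral titers normalized by luminescence without compound. HeLa 67 cells were infected in the presence of compounds given as 3-fold serial dilutions made from 30 mM DMSO stocks.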

MT2 = assay: Cytotoxicity against human MT2 cells assessed as decrease in cell viability after 3 days […]; format: functional; details: MT2, 72 h
[5] = Protein binding in human plasma; format: ADME, cell-free; details: read-out: PPB (converted)
[6] = target: Envelope glycoprotein gp160 (Human immunodeficiency virus 1, UniProt Q6QLK5); assay: Inhibition of [3H]BMS-488043 binding to HIV-1 JRFL gp120 after 1 hr by scintillation counting method
[7] = AUC in Sprague-Dawley rat at 5 mg/kg, po after 24 hrs; format: ADME, organism-based; parameters: time < 24 hr, dose 5 mg/kg, route oral; details: in vivo
Method in brief: (§1)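 Male Sprague-Dawley rats (300−350 g) with jugular vein and/or bile duct cannulas, n = 3 per route; dosed as a solution in PEG-400/ethanol (90/10). The iv dose was 1 mg/kg given as a 0.5 min bolus, with jugular blood sampled from 2 to 1440 min. The po dose was 5 mg/kg after an overnight fast, sampled from 15 to 1440 min. Plasma was taken from EDTA blood.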

[8] = test system: Human immunodeficiency virus 1; assay: Antiviral activity against HIV1 infected in patients assessed as reduction in plasma viral load by measuring log10 viral copies at 800 mg, bid measured at day 8 (reference value: 0.02 log10 copies/ml); format: functional
[9] = test system: Human immunodeficiency virus 1; assay: Antiviral activity against HIV1 infected in patients assessed as reduction in plasma viral load by measuring log10 viral copies at 1800 mg, bid measured at day 8; format: functional
[10] = target: Envelope glycoprotein gp160 (Human immunodeficiency virus 1) (UniProt Q6QLK5); assay: Binding affinity to HIV-1 JRFL gp120 assessed as half life for dissociation
[11] = Half life in human liver microsomes; format: ADME, microsome
[12] = AUC in cynomolgus monkey at 5 mg/kg, po administered via gavage; format: ADME, organism-based, Macaca fascicularis; details: in vivo
Method in brief: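 Crossover study in three male cynomolgus monkeys (10 ± 0.8 kg) with a one-week washout between routes; dosed in PEG-400/ethanol (90/10) with pH adjusted by 0.1 N NaOH. After an overnight fast, 5 mg/kg was given by oral gavage. Serial blood was drawn before dosing and at 15–1440 min.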

[13] = test system: Human immunodeficiency virus 1; assay: Antiviral activity against HIV1 infected in patients assessed as reduction in maxmum viral RNA by measuring log10 viral copies at 800 mg, bid measured at day 8; format: functional
Cynomolgus monkey = assay: Oral bioavailability in cynomolgus monkey assessed as BMS-626529 formation at 5 mg/kg administered via gavage; format: ADME, organism-based, Macaca fascicularis; details: in vivo
Canis familiaris = assay: Oral bioavailability in beagle dog assessed as BMS-626529 formation at 5 mg/kg; format: ADME, organism-based, Canis lupus familiaris; details: in vivo
[14] = test system: Human immunodeficiency virus 1; assay: Antiviral activity against recombinant pseudotyped HIV1 subtype B infected in human U87 cells expressing CD4/CCR5/CXCR4 by luciferase reporter gene assay; format: functional, organism-based; details: Human immunodeficiency virus 1, subtype B, U-87 MG
[15] = Aqueous solubility of the compound at pH 10; format: physicochemical; details: buffer
Method in brief: (§2)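 Crystalline solid sample; aqueous solubility measured in buffers at the stated pH.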

[16] = Permeability in human Caco2 cells; format: ADME, cell-based; details: Caco-2, read-out: permeability
[17] = test system: Human immunodeficiency virus 1; assay: Antiviral activity against recombinant pseudotyped HIV1 subtype C infected in human U87 cells expressing CD4/CCR5/CXCR4 by luciferase reporter gene assay; format: functional, organism-based; details: Human immunodeficiency virus 1, subtype C, U-87 MG
Rattus norvegicus = assay: Oral bioavailability in Sprague-Dawley rat assessed as BMS-626529 formation at 5 mg/kg; format: ADME, organism-based; details: in vivo
[18] = Aqueous solubility of the compound at pH 1; format: physicochemical; details: buffer; method in brief: as §2
[19] = Drug uptake in Sprague-Dawley rat plasma assessed as BMS-626529 level at <= 25 mg/kg, po after 3 hrs; format: ADME, organism-based; details: in vivo
Method in brief: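 Rats were dosed orally with parent (solution in PEG-400/EtOH/0.1 N NaOH at ≤25 mg/kg; suspension at 200 mg/kg) or with prodrug as an aqueous solution. Plasma AUC of the parent drug was compared between the two.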

[20] = Drug uptake in Sprague-Dawley rat plasma assessed as BMS-626529 level at 200 mg/kg, po after 3 hrs; format: ADME, organism-based; details: in vivo
[21] = test system: Human immunodeficiency virus 1; assay: Antiviral activity against recombinant pseudotyped HIV1 subtype A infected in human U87 cells expressing CD4/CCR5/CXCR4 by luciferase reporter gene assay; format: functional, organism-based; details: Human immunodeficiency virus 1, subtype A, U-87 MG
[22] = Aqueous solubility of the compound; format: physicochemical; details: buffer
[23] = Metabolic stability in human liver microsomes assessed as parent compound remaining after 10 mins; format: ADME, microsome; details: read-out: Stability
Method in brief: (§3)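 Compound at 3 μM was incubated with human or rat liver microsomes, and the percentage of parent compound remaining was measured after 10 min.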

[24] = Volume of distribution at steady state in Sprague-Dawley rat at 1 mg/kg, iv; format: ADME, organism-based; details: in vivo, read-out: Vdss; method in brief: as §1
[25] = Oral bioavailability in Sprague-Dawley rat at 5 mg/kg; format: ADME, organism-based; details: in vivo; method in brief: as §1
[26] = Half life in Sprague-Dawley rat at 1 mg/kg, iv; format: ADME, organism-based; details: in vivo
[27] = Metabolic stability in rat liver microsomes assessed as parent compound remaining after 10 mins; format: ADME, microsome; details: read-out: Stability; method in brief: as §3
[28] = Clearance in Sprague-Dawley rat at 1 mg/kg, iv; format: ADME, organism-based; details: in vivo
[29] = Half life in rat liver microsomes; format: ADME, microsome

Envelope glycoprotein gp160 (Human immunodeficiency virus 1), sequence (Q6QLK5 1-814): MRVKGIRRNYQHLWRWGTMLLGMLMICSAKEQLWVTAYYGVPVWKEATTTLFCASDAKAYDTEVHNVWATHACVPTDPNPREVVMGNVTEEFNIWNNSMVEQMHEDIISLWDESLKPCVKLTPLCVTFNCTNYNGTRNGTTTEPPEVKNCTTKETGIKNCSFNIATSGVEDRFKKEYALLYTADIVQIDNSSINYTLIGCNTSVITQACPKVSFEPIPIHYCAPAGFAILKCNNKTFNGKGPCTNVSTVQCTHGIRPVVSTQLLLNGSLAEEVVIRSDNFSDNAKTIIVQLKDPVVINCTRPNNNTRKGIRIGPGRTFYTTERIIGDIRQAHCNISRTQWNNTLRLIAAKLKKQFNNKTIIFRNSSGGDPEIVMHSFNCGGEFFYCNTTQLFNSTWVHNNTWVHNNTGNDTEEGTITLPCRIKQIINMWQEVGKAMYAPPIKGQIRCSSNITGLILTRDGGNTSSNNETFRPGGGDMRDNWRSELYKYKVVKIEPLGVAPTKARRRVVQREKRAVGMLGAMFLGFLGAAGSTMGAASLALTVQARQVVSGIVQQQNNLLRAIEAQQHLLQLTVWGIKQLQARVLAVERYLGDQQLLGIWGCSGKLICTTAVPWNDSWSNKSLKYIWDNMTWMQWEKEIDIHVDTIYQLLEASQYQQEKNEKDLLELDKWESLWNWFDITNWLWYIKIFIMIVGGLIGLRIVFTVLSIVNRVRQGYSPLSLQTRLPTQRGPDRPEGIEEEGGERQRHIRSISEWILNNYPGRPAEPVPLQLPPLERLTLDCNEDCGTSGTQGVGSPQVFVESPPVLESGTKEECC
Envelope glycoprotein gp160, sequence (Q6QLK5 whole entry): as the sequence (Q6QLK5 1-814) above

| SMILES | EC50 [4] [nM] | CC50 (MT2) [nM] | AUC at 24 h [7] [µM·h] | Papp [16] [×10⁻⁶ cm/s] | remaining at 10 min [23] [%] | Vd [24] [L/kg] | bioavailability [25] [%] | half-life [26] [h] | remaining at 10 min [27] [%] | clearance [28] [mL/min/kg] | further results |
| --- | --- | --- | --- | --- | --- | --- | --- | --- | --- | --- | --- |
| COc1ncc(OC)c2c(C(=O)C(=O)N3CCN(C(=O)c4ccccc4)CC3)c[nH]c12 | 0.88 | > 300000 | 15 |  |  |  |  |  |  |  | log(activity) [1]: 1.32 /ml; AUC [2]: 43 µM·h; Ratio EC50 [3]: 1.9 - 3.7; fraction unbound [5]: 0.05; Kd [6]: 19 nM; log(activity) [8]: 0.72 /ml; log(activity) [9]: 0.96 /ml; T1/2 [10]: 0.717 h; half-life [11]: > 1.67 h; AUC [12]: 28 µM·h; log(activity) [13]: 1.5 /ml |
| COc1cnc(-n2cnc(C)n2)c2[nH]cc(C(=O)C(=O)N3CCN(C(=O)c4ccccc4)CC3)c12 |  | > 300000 | 111 | 18.2 |  |  |  |  |  |  | bioavailability (Cynomolgus monkey): 80 to 122%; AUC [2]: 61 µM·h; bioavailability (Canis familiaris): 80 to 122%; IC50 [14]: 4.59 nM; solubility [15]: 70 µg/mL (≈ 148 µM); IC50 [17]: 7.09 nM; bioavailability (Rattus norvegicus): 80 to 122%; T1/2 [10]: 7.63 h; solubility [18]: 50 µg/mL (≈ 106 µM); Drug uptake [19]: Active; Drug uptake [20]: Active; IC50 [21]: 87.9 nM |
| COc1cnc(-n2ccc(C)n2)c2[nH]cc(C(=O)C(=O)N3CCN(C(=O)c4ccccc4)[C@H](C)C3)c12 | 0.16 | 142000 | 13.2 | 20 | 72 | 0.47 | 72.8 | 0.56 | 78 |  | solubility [22]: 69 µg/mL (≈ 142 µM) |
| COc1cnc(-n2cc(C)nn2)c2[nH]cc(C(=O)C(=O)N3CCN(C(=O)c4ccccc4)[C@H](C)C3)c12 | 0.13 | 124000 | 34.8 | 22.4 | 74 | 0.29 | 65.5 | 1.4 | 76 | 4.3 |  |
| COc1cnc(-c2cnccn2)c2[nH]cc(C(=O)C(=O)N3CCN(C(=O)c4ccccn4)[C@H](C)C3)c12 | 0.4 | > 300000 | 7.8 | 12.5 | 95 | 1.1 | 61 | 2.4 | 80 | 8.8 |  |
| CCNC(=O)c1ncn(-c2ncc(OC)c3c(C(=O)C(=O)N4CCN(C(=O)c5ccccc5)CC4)c[nH]c23)n1 | 0.14 | > 300000 |  | < 1.5 | 97 |  |  |  | 100 |  | solubility [22]: 58 µg/mL (≈ 109 µM) |
| COc1cnc(-n2cnc(N3CCOCC3)n2)c2[nH]cc(C(=O)C(=O)N3CCN(C(=O)c4ccccc4)CC3)c12 | 0.07 | 203000 | 13 | 5.8 | 64 | 0.26 | 52 | 1.5 | 89 | 6.1 |  |
| COCc1ncn(-c2ncc(OC)c3c(C(=O)C(=O)N4CCN(C(=O)c5ccccc5)[C@H](C)C4)c[nH]c23)n1 | 0.09 | > 300000 |  | 2.2 |  |  |  |  |  |  | half-life [29]: 1.67 h; half-life [11]: 1.67 h |
